Measured values published in ChEMBL document CHEMBL3758120, “Synthesis and Mechanism Studies of 1,3-Benzoazolyl Substituted Pyrrolo[2,3-b]pyrazine Derivatives as Nonintercalative Topoisomerase II Catalytic Inhibitors” (J Med Chem, 2016).
Calls of active or inactive are those of the source. The rule behind the calls is not given here.

Experiments:
HeLa = experiment: Antiproliferative activity against human HeLa cells after 48 hrs by MTT assay; assay type: functional, cell-based
Summary of the method: (§1)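 Cells seeded at 5000 per well and left overnight, then exposed to increasing concentrations (0-50 μM) for 48 h. […] HL-60/MX2 is a mitoxantrone-selected HL-60 derivative with reduced Topo IIα/β.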

A549 = experiment: Antiproliferative activity against human A549 cells after 48 hrs by MTT assay; assay type: functional, cell-based; conditions: A549, 48 h; summary of the method: as §1
[1] = biological target: T1, DNA topoisomerase 2-alpha (Homo sapiens, UniProt P11388); experiment: Inhibition of purified human topoisomerase 2-mediated relaxation of supercoiled pBR322 DNA at 20 uM incubated for 30 mins by agarose gel electrophoresis
Summary of the method: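 Reactions contained 0.2 μg supercoiled pBR322 in 50 mM Tris-HCl pH 8.0, 150 mM NaCl, 10 mM MgCl2, 0.5 mM DTT, 30 μg/ml BSA, normally 2 mM ATP (1, 2 or 4 mM in ATP-competition runs). Started with 1 U human Topo II, 30 min at 37 °C, stopped with sarcosyl buffer, run on 1% agarose 1.5 h at 75 V, gel-stained and imaged under UV.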

HEK293 = experiment: Cytotoxicity against HEK293 cells after 48 hrs by MTT assay; assay type: cell-based; conditions: Homo sapiens, HEK293, 48 h
Raji = experiment: Antiproliferative activity against human Raji cells after 48 hrs by MTT assay; assay type: functional, cell-based; summary of the method: as §1
[2] = Antiproliferative activity against human MDA-MB-201 cells after 48 hrs by MTT assay; assay type: functional, cell-based; summary of the method: as §1
[3] = Antiproliferative activity against human HL60 cells after 48 hrs by MTT assay; assay type: functional, cell-based; conditions: HL-60, 48 h; summary of the method: as §1
HL-60 = experiment: Resistance index, ratio of IC50 for human HL60/MX2 cells to IC50 for HL60 cells; assay type: functional
Summary of the method: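 Resistance index calculated as MTT-derived IC50 (48 h exposure, 0-50 μM, A570 readout) in HL-60/MX2 divided by IC50 in parental HL-60.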

[4] = Antiproliferative activity against human HL60/MX2 cells after 48 hrs by MTT assay; assay type: functional, cell-based; conditions: HL60/MX2, 48 h; summary of the method: as §1
K562 = experiment: Antiproliferative activity against human K562 cells after 48 hrs by MTT assay; assay type: functional, cell-based; conditions: K562, 48 h; summary of the method: as §1
[5] = biological target: T2, DNA topoisomerase 1 (Homo sapiens) (UniProt P11387); experiment: Inhibition of recombinant human topoisomerase 1-mediated relaxation of supercoiled pBR322 DNA at 50 uM incubated for 30 mins by agarose gel electrophoresis
T2 sequence (whole entry): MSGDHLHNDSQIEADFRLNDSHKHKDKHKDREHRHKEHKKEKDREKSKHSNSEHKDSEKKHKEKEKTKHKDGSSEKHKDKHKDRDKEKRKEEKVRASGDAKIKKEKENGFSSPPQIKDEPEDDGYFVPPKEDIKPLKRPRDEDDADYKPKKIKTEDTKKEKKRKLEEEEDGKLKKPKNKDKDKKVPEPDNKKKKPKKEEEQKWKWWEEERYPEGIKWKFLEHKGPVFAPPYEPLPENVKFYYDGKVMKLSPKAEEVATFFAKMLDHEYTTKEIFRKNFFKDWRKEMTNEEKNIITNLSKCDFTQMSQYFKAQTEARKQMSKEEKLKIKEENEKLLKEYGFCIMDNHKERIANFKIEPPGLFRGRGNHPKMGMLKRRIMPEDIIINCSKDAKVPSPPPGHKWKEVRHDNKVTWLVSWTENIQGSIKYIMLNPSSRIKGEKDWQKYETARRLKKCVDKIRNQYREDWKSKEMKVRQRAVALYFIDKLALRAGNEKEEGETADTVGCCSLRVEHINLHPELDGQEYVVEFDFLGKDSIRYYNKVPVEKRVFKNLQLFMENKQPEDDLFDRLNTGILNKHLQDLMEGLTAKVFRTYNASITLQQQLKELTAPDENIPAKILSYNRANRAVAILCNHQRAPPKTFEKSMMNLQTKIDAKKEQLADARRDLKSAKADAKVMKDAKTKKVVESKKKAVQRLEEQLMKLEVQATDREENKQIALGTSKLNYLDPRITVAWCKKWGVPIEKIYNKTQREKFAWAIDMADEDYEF
Summary of the method: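 Supercoiled pBR322 relaxed by Topo I with compound, incubated 30 min at 37 °C, stopped with 1% SDS dye, run on 1% agarose 1 h at 90 V in TAE, stained and imaged under UV; camptothecin as reference.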

[6] = biological target: T1, DNA topoisomerase 2-alpha; conditions: 100 uM
[7] = biological target: T2, DNA topoisomerase 1 (Homo sapiens); conditions: 0.6 to 5 uM
[8] = biological target: T1, DNA topoisomerase 2-alpha; conditions: HL-60, 10 uM
Escherichia coli = experiment: Binding affinity to Escherichia coli pBR322 DNA assessed as intercalation of pBR322 DNA at 0.1 to 100 uM by fluorescence based ethidium bromide displacement assay
Summary of the method: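 Increasing concentrations added to 20 nM pBR322 plasmid with 2.5 μM ethidium bromide in 10 mM HEPES pH 7.9, 100 mM KCl, 5 mM MgCl2, 0.1 mM EDTA. Fluorescence emission spectra recorded (excitation 510 nm, emission max 595 nm) at each concentration; mAMSA used as intercalating reference.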

T1 sequence (P11388 whole entry): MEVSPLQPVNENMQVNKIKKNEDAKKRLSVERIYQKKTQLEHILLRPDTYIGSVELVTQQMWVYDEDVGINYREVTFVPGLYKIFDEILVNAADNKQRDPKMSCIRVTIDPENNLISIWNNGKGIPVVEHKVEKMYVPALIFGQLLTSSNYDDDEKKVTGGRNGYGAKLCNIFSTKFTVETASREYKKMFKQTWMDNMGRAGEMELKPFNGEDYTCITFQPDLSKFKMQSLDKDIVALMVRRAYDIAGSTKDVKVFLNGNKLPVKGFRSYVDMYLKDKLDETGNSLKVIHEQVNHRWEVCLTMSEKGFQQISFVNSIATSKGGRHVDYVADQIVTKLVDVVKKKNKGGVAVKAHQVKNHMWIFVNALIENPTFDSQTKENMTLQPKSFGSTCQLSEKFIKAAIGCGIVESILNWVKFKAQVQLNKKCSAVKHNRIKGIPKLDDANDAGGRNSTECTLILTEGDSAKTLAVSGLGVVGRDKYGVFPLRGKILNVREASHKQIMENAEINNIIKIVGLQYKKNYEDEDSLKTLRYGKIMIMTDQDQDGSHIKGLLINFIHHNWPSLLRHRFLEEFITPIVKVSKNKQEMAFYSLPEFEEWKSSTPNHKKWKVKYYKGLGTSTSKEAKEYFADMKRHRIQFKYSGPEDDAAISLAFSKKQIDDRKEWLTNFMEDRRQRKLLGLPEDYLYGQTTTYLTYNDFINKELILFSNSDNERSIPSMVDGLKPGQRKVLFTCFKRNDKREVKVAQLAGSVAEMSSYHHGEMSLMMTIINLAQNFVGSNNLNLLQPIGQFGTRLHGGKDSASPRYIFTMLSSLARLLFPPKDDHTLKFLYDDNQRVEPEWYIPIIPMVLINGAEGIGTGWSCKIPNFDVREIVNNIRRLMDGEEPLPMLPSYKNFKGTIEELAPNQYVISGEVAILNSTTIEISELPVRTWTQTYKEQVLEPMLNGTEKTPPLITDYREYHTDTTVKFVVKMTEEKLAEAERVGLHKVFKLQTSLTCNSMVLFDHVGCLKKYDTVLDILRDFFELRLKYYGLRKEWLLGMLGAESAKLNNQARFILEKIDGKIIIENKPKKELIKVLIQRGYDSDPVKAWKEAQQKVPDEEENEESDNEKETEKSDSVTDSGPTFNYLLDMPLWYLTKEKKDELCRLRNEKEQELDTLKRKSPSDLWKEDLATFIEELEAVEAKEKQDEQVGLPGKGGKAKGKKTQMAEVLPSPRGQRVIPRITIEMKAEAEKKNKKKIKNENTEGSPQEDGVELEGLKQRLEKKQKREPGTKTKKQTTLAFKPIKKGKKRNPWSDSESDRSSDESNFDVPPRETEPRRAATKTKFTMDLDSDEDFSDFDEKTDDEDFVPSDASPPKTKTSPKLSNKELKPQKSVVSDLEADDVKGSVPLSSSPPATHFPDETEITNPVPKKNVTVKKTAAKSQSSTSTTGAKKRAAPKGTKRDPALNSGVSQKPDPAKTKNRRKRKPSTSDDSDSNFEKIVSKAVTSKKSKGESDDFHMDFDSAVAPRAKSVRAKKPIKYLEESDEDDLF

| SMILES | IC50 (HeLa) | IC50 (A549) | inhibition [1] | IC50 (Raji) | IC50 (K562) | inhibition [5] | inhibition [6] | inhibition [7] | inhibition [8] | inhibition (Escherichia coli) | IC50 (HEK293) | IC50 [2] | IC50 [3] | Ratio IC50 (HL-60) | IC50 [4] |
| --- | --- | --- | --- | --- | --- | --- | --- | --- | --- | --- | --- | --- | --- | --- | --- |
| CN(C)CCCn1c(N)c(-c2nc3ccccc3[nH]2)c2nc(C#N)c(C#N)nc21 | 25.9 µM | 10.4 µM | Active | 1.23 µM | 1.73 µM | inactive |  |  |  |  | 8.36 µM | 1.82 µM | 0.87 µM | 2.7 | 2.39 µM |
| COc1cc([C@@H]2c3cc4c(cc3[C@@H](O[C@@H]3O[C@@H]5CO[C@@H](C)O[C@H]5[C@H](O)[C@H]3O)[C@H]3COC(=O)[C@H]23)OCO4)cc(OC)c1O [ETOPOSIDE] | 32.5 µM | 6.74 µM | Active | 1.68 µM | 0.51 µM |  | Active | Active | Active |  | 0.69 µM | 31.3 µM | 0.16 µM | 56.4 | 9.02 µM |
| COc1cc(NS(C)(=O)=O)ccc1Nc1c2ccccc2nc2ccccc12 |  |  |  |  |  |  |  |  |  | Active |  |  |  |  |  |
| CCN(CC)CCCn1c(N)c(-c2nc3ccccc3n2C)c2nc(C#N)c(C#N)nc21 | 12.4 µM | 10.7 µM | Active | 2.22 µM | 3.27 µM |  |  |  |  |  | 7.24 µM | 6.75 µM | 2.81 µM | 1.6 | 4.47 µM |
| CN(C)CCCCn1c(N)c(-c2nc3ccccc3s2)c2nc(C#N)c(C#N)nc21 | 18.7 µM | 35.8 µM | Active | 10.1 µM | 1.33 µM |  |  |  |  |  | 5.31 µM | 2.74 µM | 0.83 µM | 2.6 | 2.14 µM |
| CCN(CC)CCCCn1c(-c2c(N)n(C)c3nc(C#N)c(C#N)nc23)nc2ccccc21 | 11.8 µM | 13.1 µM | Active | 0.6 µM | 3.18 µM |  |  |  |  |  | 8.82 µM | 6.95 µM | 2.86 µM | 1.3 | 3.92 µM |

Further compounds by falling IC50 (HeLa), results first:

| IC50 (HeLa) | IC50 (A549) | inhibition [1] | IC50 (Raji) | IC50 (K562) | inhibition [5] | inhibition [6] | inhibition [7] | inhibition [8] | inhibition (Escherichia coli) | SMILES | IC50 (HEK293) | IC50 [2] | IC50 [3] | Ratio IC50 (HL-60) | IC50 [4] |
| --- | --- | --- | --- | --- | --- | --- | --- | --- | --- | --- | --- | --- | --- | --- | --- |
| 11.2 µM | 7.17 µM | Active | 1.94 µM | 5.9 µM |  |  |  |  |  | CN(C)CCCn1c(N)c(-c2nc3ccccc3o2)c2nc(C#N)c(C#N)nc21 | 5.88 µM | 5.64 µM | 0.39 µM | 3.3 | 1.31 µM |
| 6.42 µM | 9.39 µM | Active | 2.61 µM | 1.98 µM |  |  |  |  |  | CCN(CC)CCCCn1c(N)c(-c2nc3ccccc3o2)c2nc(C#N)c(C#N)nc21 | 3.96 µM | 2.71 µM | 0.45 µM | 3.8 | 1.72 µM |
| 4.32 µM | 11.7 µM | Active | 0.94 µM | 3.56 µM |  |  |  |  |  | CN(C)CCCn1c(N)c(-c2nc3ccccc3n2C)c2nc(C#N)c(C#N)nc21 | 8.41 µM | 3.67 µM | 2.12 µM | 5.3 | 11.3 µM |
| 3.15 µM | 25.3 µM | Active | 1.87 µM | 1.8 µM | inactive |  |  |  |  | CCN(CC)CCCn1c(N)c(-c2nc3ccccc3[nH]2)c2nc(C#N)c(C#N)nc21 | 7.87 µM | 28.9 µM | 0.73 µM | 2.5 | 1.82 µM |
| 1.95 µM | 5.47 µM | Active | 9.2 µM | 1.38 µM |  |  |  |  |  | CN(C)CCCCn1c(N)c(-c2nc3ccccc3o2)c2nc(C#N)c(C#N)nc21 | 6.24 µM | 6.13 µM | 0.64 µM | 1.5 | 0.96 µM |
